This is an account of results in ChEMBL document CHEMBL1134494, “2-Amino-6-arylsulfonylbenzonitriles as non-nucleoside reverse transcriptase inhibitors of HIV-1” (J Med Chem, 2001).

For test [1], the system named is Human immunodeficiency virus 1. Kind of test: Antiviral activity against HIV-1 infected human MT-4 cells. The test is classed as functional, organism-based. Conditions: Human immunodeficiency virus 1, MT4. The method in brief:
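HTLV-1-transformed MT4 cells were infected with HIV-1 strain 3B at 100× the amount giving a 50% drop in cell growth. They were cultured 5 days with a range of compound concentrations. IC50 is the concentration restoring 50% of infected-cell growth (cytopathic effect) relative to uninfected MT4 controls.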

The subject of the next test is MT4. The experiment in a line: Cell culture cytotoxicity against MT-4 cells. Conditions: Homo sapiens. The test is classed as functional, cell-based. In outline: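 MT4 cells were exposed to compound in parallel with the 5-day HIV-1 strain 3B cytopathic-effect assay. Compound-induced cytotoxicity is reported as the cell culture cytotoxicity IC50 (CCIC50).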
Test [2] addresses Human immunodeficiency virus type 1 reverse transcriptase (Human immunodeficiency virus 1, UniProt Q72547). The experiment in a line: Inhibitory activity against HIV-1 reverse transcriptase. The method in brief:
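Recombinant HIV RT at 1 nM was combined with 40 nM Eu-chelate-labeled biotinylated DNA primer/RNA template and 100 nM Cy5-dUTP. Reactions were started with enzyme.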

Each structure is given as a SMILES string. Bounds are passed on as bounds.

Regarding `N#Cc1ccc(S(=O)(=O)c2cccc(N)c2C#N)cc1`, the figures for the IC50 (in test [1]; in the test on MT4; in test [2]) were 80 µM, above 200 µM and above 18 µM, respectively.

Turning to `N#Cc1c(N)cccc1S(=O)(=O)c1cccc(F)c1`, the IC50 was 3 µM in test [1] and above 200 µM in the test on MT4.

With `COc1cc(C)cc(Sc2cccc(N)c2C#N)c1`, the IC50 amounted to 2 µM in test [1], 10 µM with MT4 and 0.14 µM in test [2].

With `N#Cc1c(N)cccc1[S+]([O-])c1cccc(Br)c1` (stereo unspecified), the IC50 in test [1] amounted to 0.08 µM; in test [2], 4.8 µM.

With `COc1cccc(S(=O)(=O)c2cccc(N)c2C#N)c1`, the IC50 in test [1] is 0.9 µM; in the test with MT4, above 200 µM; in test [2] it was 0.6 µM.

As to `Cc1cccc(S(=O)(=O)c2cccc(N)c2C#N)c1`, the IC50 in test [1] came to 0.4 µM; in the test with MT4, 179 µM; in test [2], 0.2 µM.

In the case of `N#Cc1cccc(Sc2cccc(N)c2C#N)c1`, the IC50 turned out to be 1.73 µM in test [1], 80 µM in the test with MT4 and 1.1 µM in test [2].

Take `N#Cc1cccc(S(=O)(=O)c2cccc(N)c2C#N)c1`: the IC50 is 2.4 µM in test [1], above 200 µM with MT4 and 1.8 µM in test [2].

`N#Cc1c(N)cccc1Sc1cccc(C(F)(F)F)c1`: the values for the IC50 (in test [1]; in the test on MT4; in test [2]) were 12.8 µM, 34 µM and 7.1 µM, respectively.

`N#Cc1c(N)cccc1Sc1cccc(Br)c1`: the IC50 in test [1] turned out to be 5.1 µM; in the test on MT4, 53 µM; in test [2], 15 µM.

For the compound `N#Cc1c(N)cccc1Sc1ccc(Cl)cc1`, the figures for the IC50 (in test [1]; with MT4; in test [2]) were above 32 µM, 113 µM and 12 µM, respectively.

Take `N#Cc1c(N)cccc1[S+]([O-])c1ccc(Br)cc1` (stereo unspecified): the results for the 50% inhibitory concentration (IC50) (in test [1]; in the test with MT4; in test [2]) were 20.2 µM, above 200 µM and above 21 µM, respectively.

Turning to `N#Cc1c(N)cccc1Sc1cc(Cl)ccc1Cl`, the IC50 in test [1] is above 0.8 µM; with MT4 it was 4.3 µM; in test [2] it was 3.5 µM.

Consider `Nc1cccc(S(=O)(=O)c2ccccc2)c1`, for which the IC50 (in test [1]; with MT4) was above 50 µM each time.

Turning to `N#Cc1c(N)cccc1Sc1ccccc1Br`, the values for the IC50 (in test [1]; in the test on MT4; in test [2]) were 30 µM, 41 µM and above 21 µM, respectively.

For the compound `N#Cc1ccccc1Sc1cccc(N)c1C#N`, the IC50 in test [1] was above 6.4 µM; with MT4 it was 42 µM; in test [2], 9.1 µM.

On to `COc1cccc(Sc2cccc(N)c2C#N)c1`, for which the IC50 is 6 µM in test [1], above 200 µM with MT4 and 1.5 µM in test [2].

Take `CCCCNc1cccc(S(=O)(=O)c2cc(C)cc(C)c2)c1C#N`: the values for the IC50 (in test [1]; in the test on MT4) were above 12 µM and above 200 µM, respectively.

As for `Cc1cc(Cl)cc(Sc2cccc(N)c2C#N)c1`, the IC50 stood at 1.76 µM in test [1], 16 µM in the test with MT4 and 1.7 µM in test [2].

In the case of `N#Cc1ccccc1[S+]([O-])c1cccc(N)c1C#N` (stereo unspecified), the IC50 in test [1] was 3.9 µM; with MT4, above 200 µM; in test [2] it was 9.9 µM.

On to `N#Cc1c(N)cccc1[S+]([O-])c1cccc(C(F)(F)F)c1` (stereo unspecified), for which the values for the IC50 (in test [1]; with MT4; in test [2]) were 40 µM, 125 µM and above 22 µM, respectively.

Compound `O=[N+]([O-])c1ccccc1S(=O)(=O)c1ccccc1[N+](=O)[O-]` returned an IC50 in test [2] of 14 µM.

For `Cc1cc(O)cc(S(=O)(=O)c2cccc(N)c2C#N)c1`, the IC50 in test [1] came to 0.43 µM; in the test on MT4, 167 µM.

Consider `N#Cc1ccccc1S(=O)(=O)c1cccc(N)c1C#N`, for which the IC50 in test [1] is 5.4 µM; in the test with MT4, above 200 µM; in test [2], 6 µM.

Consider `COc1ccc([S+]([O-])c2cccc(N)c2C#N)cc1` (stereo unspecified), for which the IC50 in test [1] was above 200 µM; with MT4, above 200 µM; in test [2] it was above 20 µM.

As to `COc1ccc(S(=O)(=O)c2cccc(N)c2C#N)cc1`, the IC50 in test [1] was 25 µM; in the test with MT4 it was above 200 µM; in test [2], 13 µM.

For `N#Cc1cccc([S+]([O-])c2cccc(N)c2C#N)c1` (stereo unspecified), the half-inhibitory concentration (IC50) in test [1] is 14.2 µM; in the test with MT4, above 200 µM; in test [2], above 15 µM.

Turning to `Cc1cc(C)cc(S(=O)(=O)c2cccc(NC3CCCCC3)c2C#N)c1`, the concentration for half-maximal inhibition (IC50) (in test [1]; with MT4) was above 200 µM throughout.

Consider `N#Cc1c(N)cccc1Sc1cccc(N)c1`, for which the IC50 is 31.5 µM in test [1], 168 µM in the test with MT4 and above 23 µM in test [2].

For the compound `COc1ccccc1[S+]([O-])c1cccc(N)c1C#N` (stereo unspecified), the IC50 in test [1] was 4.8 µM; in the test on MT4, above 200 µM; in test [2], 12 µM.

`N#Cc1c(N)cccc1S(=O)(=O)c1ccccc1Br`: the figures for the IC50 (in test [1]; in the test on MT4; in test [2]) were 5 µM, 40 µM and 12 µM, respectively.

For `Cc1cc(C)cc(S(=O)(=O)c2cccc(F)c2C#N)c1`, the IC50 was 1.5 µM in test [1] and above 200 µM in the test with MT4.

In the case of `CCOc1cc(C)cc(S(=O)(=O)c2cccc(N)c2C#N)c1`, the IC50 in test [1] was 0.06 µM; in the test with MT4 it was 9 µM.

As to `N#Cc1c(N)cccc1S(=O)(=O)c1cccc(Cl)c1`, the results for the IC50 (in test [1]; in the test with MT4; in test [2]) were 0.59 µM, above 200 µM and 0.4 µM, respectively.

On to `O=[N+]([O-])c1ccccc1S(=O)(=O)c1ccccc1`, for which the IC50 in test [1] amounted to 2.2 µM; in test [2], 16 µM.

`Cc1cccc([S+]([O-])c2cccc(N)c2C#N)c1` (stereo unspecified): the IC50 was 29.2 µM in test [1], above 200 µM in the test with MT4 and 10 µM in test [2].

On to `N#Cc1c(N)cccc1S(=O)(=O)c1ccc2ccccc2c1`, for which the IC50 in test [1] is 0.05 µM; with MT4, above 200 µM; in test [2], 0.03 µM.

For the compound `N#Cc1c(N)cccc1S(=O)(=O)c1cccc(Br)c1`, the IC50 in test [1] was 0.54 µM; with MT4, above 200 µM; in test [2], 0.2 µM.

Consider `Cc1ccc(Sc2cccc(N)c2C#N)cc1`, for which the IC50 in test [1] is 115 µM; in the test with MT4, above 200 µM; in test [2], 5.7 µM.

Consider `N#Cc1ccc(Sc2cccc(N)c2C#N)cc1`, for which the values for the IC50 (in test [1]; in the test with MT4; in test [2]) were 43.8 µM, above 200 µM and above 19 µM, respectively.

Regarding `N#Cc1c(N)cccc1S(=O)(=O)c1ccccc1`, the results for the IC50 (in test [1]; in the test on MT4; in test [2]) were 2 µM, above 5 µM and 6.9 µM, respectively.

Consider `Cc1cc(C)cc(Sc2cccc(N)c2C#N)c1`, for which the IC50 is 0.43 µM in test [1], above 2 µM in the test with MT4 and 1.1 µM in test [2].

Take `N#Cc1c(N)cccc1Sc1cccc(F)c1`: the 50% inhibitory concentration (IC50) in test [1] stood at 9.8 µM; with MT4, 162 µM; in test [2] it was 12 µM.

As for `Cc1ccccc1[S+]([O-])c1cccc(N)c1C#N` (stereo unspecified), the values for the IC50 (in test [1]; in the test with MT4; in test [2]) were 93 µM, above 200 µM and above 21 µM, respectively.

On to `COc1cccc([S+]([O-])c2cccc(N)c2C#N)c1` (stereo unspecified), for which the values for the IC50 (in test [1]; in the test with MT4; in test [2]) were 16 µM, above 80 µM and 19 µM, respectively.

For the compound `N#Cc1c(N)cccc1Sc1ccccc1`, the values for the half-maximal inhibitory concentration (IC50) (in test [1]; in the test with MT4; in test [2]) were 14.6 µM, 168 µM and 8.7 µM, respectively.

In the case of `COc1cc([S+]([O-])c2cccc(N)c2C#N)cc(C(F)(F)F)c1` (stereo unspecified), the IC50 in test [1] amounted to 2.07 µM; in the test on MT4, 108 µM; in test [2], 0.9 µM.

`N#Cc1c(N)cccc1[S+]([O-])c1cc(Cl)ccc1Cl` (stereo unspecified): the IC50 was 9.85 µM in test [1], above 200 µM with MT4 and 6.2 µM in test [2].

As for `N#Cc1c(N)cccc1S(=O)(=O)c1ccc(Br)cc1`, the figures for the IC50 (in test [1]; in the test with MT4; in test [2]) were 20 µM, above 200 µM and above 14 µM, respectively.

For the compound `O=[N+]([O-])c1ccccc1Sc1ccccc1[N+](=O)[O-]`, the IC50 is 93.5 µM in test [1], above 200 µM in the test on MT4 and above 20 µM in test [2].

Take `CCCCOc1cc(C)cc(S(=O)(=O)c2cccc(N)c2C#N)c1`: the IC50 in test [1] is 0.6 µM; with MT4, above 2 µM; in test [2], 0.4 µM.

As for `N#Cc1c(N)cccc1S(=O)(=O)c1cc(Cl)ccc1Cl`, the results for the IC50 (in test [1]; in the test on MT4; in test [2]) were 0.3 µM, above 200 µM and 0.3 µM, respectively.

For `Cc1cc(C)cc([S+]([O-])c2cccc(N)c2C#N)c1` (stereo unspecified), the IC50 was found to be 0.34 µM in test [1], 200 µM in the test with MT4 and 0.5 µM in test [2].

For `COc1ccccc1Sc1cccc(N)c1C#N`, the figures for the IC50 (in test [1]; in the test on MT4; in test [2]) were 4.3 µM, above 200 µM and 2.7 µM, respectively.

For the compound `Cc1ccc(S(=O)(=O)c2cccc(N)c2C#N)cc1`, the IC50 in test [1] is 9.5 µM; with MT4, above 200 µM; in test [2], 7.3 µM.

As to `Cc1ccc([S+]([O-])c2cccc(N)c2C#N)cc1` (stereo unspecified), the figures for the half-maximal inhibitory concentration (IC50) (in test [1]; in the test with MT4; in test [2]) were 49 µM, above 200 µM and above 21 µM, respectively.

For `N#Cc1c(N)cccc1S(=O)(=O)c1ccc(Cl)cc1`, the IC50 was 3 µM in test [1] and above 5 µM in the test with MT4.

For the compound `N#Cc1c(N)cccc1S(=O)(=O)c1ccccc1F`, the IC50 in test [1] was found to be 3 µM; in the test with MT4 it was 57 µM; in test [2] it was 5 µM.

For the compound `N#Cc1c(N)cccc1S(=O)(=O)c1cccc(C(F)(F)F)c1`, the figures for the IC50 (in test [1]; in the test on MT4; in test [2]) were 3.5 µM, 197 µM and 5.3 µM, respectively.

Consider `COc1cc(C)cc(S(=O)(=O)c2cccc(F)c2C#N)c1`, for which the results for the IC50 (in test [1]; in the test on MT4) were 51 µM and 8 µM, respectively.

Regarding `CCCOc1cc(C)cc(S(=O)(=O)c2cccc(N)c2C#N)c1`, the 50% inhibitory concentration (IC50) was 0.06 µM in test [1] and 11 µM in the test with MT4.

For the compound `N#Cc1c(F)cccc1S(=O)(=O)c1cc(Cl)cc(Cl)c1`, the IC50 was determined as 42 µM in test [1] and 188 µM in the test on MT4.

Broadly, the IC50 is the concentration at which inhibition is half-maximal. Low readings indicate higher potency, high ones lower potency.
